Reference: ChEMBL document CHEMBL1157859, “Synthesis of some new pyrimido[2',1':2,3]thiazolo[4,5-b]quinoxaline derivatives as anti-inflammatory and analgesic agents” (2010)

Experiments:
Type in all cases: functional
Rattus norvegicus [1] = experiment: Antiinflammatory activity in Sprague-Dawley rat assessed as protection against carrageenan-induced paw edema at 20 mg/kg, po administered 1 hr before carrageenan challenge measured after 1 hr
Summary of the method: (§1)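 Female Sprague–Dawley rats, fasted 18 h, 6 per group. Given 20 mg/kg orally as an aqueous suspension in distilled water, 1 h before 0.1 mL of 1% w/v carrageenan injected subcutaneously into the left hind footpad. Paw volume was read by mercury plethysmometer before injection and hourly for 4 h. Inhibition % = (Ec − Et)/Ec from edema rates; mean ± S.E, n = 6.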

Rattus norvegicus [2] = experiment: Antiinflammatory activity in Sprague-Dawley rat assessed as protection against carrageenan-induced paw edema at 20 mg/kg, po administered 1 hr before carrageenan challenge measured after 2 hrs; summary of the method: as §1
Rattus norvegicus [3] = experiment: Antiinflammatory activity in Sprague-Dawley rat assessed as protection against carrageenan-induced paw edema at 20 mg/kg, po administered 1 hr before carrageenan challenge measured after 3 hrs; summary of the method: as §1
Mus musculus [4] = experiment: Analgesic activity in Swiss mouse at 20 mg/kg, po assessed as reaction time after 30 mins by hot plate method
Summary of the method: (§2)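 Swiss mice (25–30 g, both sexes), 6 per group, given an oral aqueous suspension at 20 mg/kg. Reaction time on a hot plate was taken as the interval to hind-paw licking or jumping, with a 60 s cut-off. It was measured before dosing (0 min) and at 15, 30, 60 and 90 min after treatment. Mean of six animals.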

Mus musculus [5] = experiment: Analgesic activity in Swiss mouse at 20 mg/kg, po assessed as reaction time after 60 mins by hot plate method; summary of the method: as §2
Mus musculus [6] = experiment: Analgesic activity in Swiss mouse at 20 mg/kg, po assessed as reaction time after 90 mins by hot plate method; summary of the method: as §2
Mus musculus [7] = experiment: Analgesic activity in Swiss albino mouse assessed as protection against acetic acid-induced writhing at 20 mg/kg, po after 30 mins
Summary of the method: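 Swiss mice (25–30 g, both sexes), fasted 16 h, 6 per group. Dosed orally at 20 mg/kg as an aqueous suspension; controls got distilled water. After 30 min, 0.7% aqueous acetic acid was given at 10 mL/kg. Writhes were counted for 20 min. % protection = (control mean − treated mean)/control mean × 100.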

Mus musculus [8] = experiment: Analgesic activity in Swiss albino mouse assessed as protection against acetic acid-induced writhing at 20 mg/kg, po after 1 hr
Mus musculus [9] = experiment: Analgesic activity in Swiss albino mouse assessed as protection against acetic acid-induced writhing at 20 mg/kg, po after 2 hrs
Mus musculus [10] = experiment: Analgesic activity in Swiss albino mouse assessed as protection against acetic acid-induced writhing at 20 mg/kg, po after 3 hrs

| SMILES | Activity (Rattus norvegicus [1]) | Activity (Rattus norvegicus [2]) | Activity (Rattus norvegicus [3]) | Time (Mus musculus [4]) | Time (Mus musculus [5]) | Time (Mus musculus [6]) | Activity (Mus musculus [7]) | Activity (Mus musculus [8]) | Activity (Mus musculus [9]) | Activity (Mus musculus [10]) |
| --- | --- | --- | --- | --- | --- | --- | --- | --- | --- | --- |
| O=c1cc(/N=C/c2ccncc2)nc2sc3nc4ccccc4nc3n12 | 51.1% | 54.2% | 33.4% | 9.66 s | 9.82 s | 10.4 s | 60.2% | 64.1% | 68.2% | 51.1% |
| Nc1cc(=O)[nH]c(Sc2nc3ccccc3nc2Cl)n1 | 58.8% | 58.3% | 41.3% | 8.42 s | 9.41 s | 10.7 s | 68% | 73% | 75.4% | 57.2% |
| Nc1cc(=O)n2c(n1)sc1nc3ccccc3nc12 | 55.3% | 61% | 41.2% | 8.42 s | 9.41 s | 10.7 s | 60.4% | 68% | 73.3% | 46.3% |
| O=c1c2cc3ccccc3nc2nc2sc3nc4ccccc4nc3n12 | 45.3% | 47.6% | 37.6% | 8.84 s | 10.6 s | 10.9 s | 40.4% | 46% | 47.8% | 35.2% |
| O=c1c2cc3c(nc2nc2sc4nc5ccccc5nc4n12)CCCC3 | 38.8% | 41.3% | 24.3% | 8.4 s | 10.4 s | 10.7 s | 42.2% | 45% | 45.1% | 34.7% |
| O=c1c2ccccc2[nH]c2nc3sc4nc5ccccc5nc4n3c(=O)c12 | 40.2% | 41.5% | 30.1% | 8.16 s | 9.78 s | 10.1 s | 42.5% | 49% | 53.1% | 38.4% |
| O=c1c2ccc(Cl)cc2[nH]c2nc3sc4nc5ccccc5nc4n3c(=O)c12 | 43.1% | 48% | 31.5% | 7.07 s | 9.5 s | 12.7 s | 40.5% | 51% | 47.3% | 38.3% |
| Cc1nn(-c2ccccc2)c2nc3nc4sc5nc6ccccc6nc5n4c(=O)c3cc12 | 48.6% | 56.1% | 33.8% | 7.55 s | 8.6 s | 12 s | 45.7% | 52% | 58.3% | 35.5% |
| Cc1cc(C)c2c(N)c3c(=O)n4c(nc3nc2n1)sc1nc2ccccc2nc14 | 58.5% | 60.4% | 45.5% | 10.1 s | 10.7 s | 7.62 s | 72.2% | 75% | 76.2% | 60.3% |
| O=c1c2c(-c3ccccc3)c3c(nc2nc2sc4nc5ccccc5nc4n12)/C(=C\c1ccccc1)CCC3 | 41.3% | 43.8% | 31.9% | 7.51 s | 8.86 s | 10.4 s | 42.4% | 47% | 50.3% | 38.6% |
| O=c1c2c(-c3ccc(Cl)cc3)c3c(nc2nc2sc4nc5ccccc5nc4n12)/C(=C\c1ccc(Cl)cc1)CCC3 | 45.7% | 43.2% | 38.2% | 8.61 s | 9.06 s | 9.22 s | 45% | 53% | 55.6% | 36.3% |
| COc1ccc(/C=C2/CCCc3c2nc2nc4sc5nc6ccccc6nc5n4c(=O)c2c3-c2ccc(OC)cc2)cc1 | 48% | 52.2% | 40.1% | 8.67 s | 9.82 s | 10.4 s | 51.4% | 53% | 56.5% | 38.6% |
| O=C([O-])Cc1ccccc1Nc1c(Cl)cccc1Cl.[Na+] [DICLOFENAC SODIUM] | 52.4% | 60.3% | 42% | 10 s | 11.4 s | 13.2 s | 46% | 55.2% | 62% | 39% |
